Experimental data gathered from unrelated publications.
FLT3: Receptor-type tyrosine-protein kinase FLT3 (FLT3, Homo sapiens, UniProt P36888)
FLT3 D835V/ITD: Receptor-type tyrosine-protein kinase FLT3 (FLT3, Homo sapiens, UniProt P36888, D835V/ITD)
FLT3 N841I: Receptor-type tyrosine-protein kinase FLT3 (FLT3, Homo sapiens, UniProt P36888, N841I)
FLT3 D835Y: Receptor-type tyrosine-protein kinase FLT3 (FLT3, Homo sapiens, UniProt P36888, D835Y)
FLT3 R834Q: Receptor-type tyrosine-protein kinase FLT3 (FLT3, Homo sapiens, UniProt P36888, R834Q)
FLT3 K663Q: Receptor-type tyrosine-protein kinase FLT3 (FLT3, Homo sapiens, UniProt P36888, K663Q)
FLT3 autoinhibited: Receptor-type tyrosine-protein kinase FLT3, autoinhibited (FLT3, Homo sapiens, UniProt P36888)
FLT3 D835V: Receptor-type tyrosine-protein kinase FLT3 (FLT3, Homo sapiens, UniProt P36888, D835V)

| Structure (SMILES) | target | effect on | method | concentration | remaining binding |
| --- | --- | --- | --- | --- | --- |
| Nc1ncc2c(n1)-c1c([nH]c3ccc(C#CC4CC4)cc13)CCCC2 | FLT3 | binding | competition with immobilised ligand | 1 µM | 96% |
| O=C(NCCCC1CCCCC1)c1ccc(CNC(=O)c2cnn(-c3ccccc3)c2C(F)(F)F)cc1 | FLT3 D835V/ITD | cell-free assay | competition with immobilised ligand | 0.1 µM | 100% |
| CC1CCCN1c1nccc(-c2cnn3ncccc23)n1 (stereo not shown) | FLT3 N841I | binding | – | 1 µM | 75% |
| O=C(NCCCN1CCOCC1)c1ccc(Nc2ncc(Cl)c(-c3ccc(Cl)s3)n2)cc1 | FLT3 D835Y | binding | competition with immobilised ligand | 1 µM | 1.8% |
| Cc1c(NC(=O)c2cc(C(N)=O)nc3cc(F)ccc23)c(C(F)(F)F)nn1Cc1ccc(C(C)(C)C)cc1 | FLT3 R834Q | cell-free assay | competition with immobilised ligand | 1 µM | 100% |
| C[C@H]1CCN(c2nccc(-c3cnn4ncccc34)n2)C1 | FLT3 | binding | – | 1 µM | 81% |
| O=C(c1ccc(Nc2ncc(Cl)c(-c3cc4ccccc4s3)n2)cc1)N1CCC(N2CCCC2)CC1 | Receptor-type tyrosine-protein kinase FLT3 (FLT3, Homo sapiens, UniProt P36888, F691L/ITD) | binding | competition with immobilised ligand | 1 µM | 2.7% |
| c1cncc(-c2cccc(Nc3nccc(NC4CCCCC4)n3)c2)c1 | FLT3 R834Q | binding | competition with immobilised ligand | 10 µM | 5.5% |
| COc1cnc(Nc2cccc(S(N)(=O)=O)c2)nc1N1CCN(c2ccccc2)CC1 | FLT3 K663Q | binding | competition with immobilised ligand | 1 µM | 36% |
| C=CC(=O)N1CCC(C(=O)NCC(=O)N2CCN(c3nc(-c4cnc(N)nc4C(F)F)nc(N4CCOCC4)n3)CC2)CC1 | FLT3 autoinhibited | binding | competition with immobilised ligand | 1 µM | 99% |
| NS(=O)(=O)c1cc(NC(=O)Cc2ccccc2)ccc1Oc1cccc(Cl)c1 | FLT3 K663Q | cell-free assay | competition with immobilised ligand | 1 µM | 99% |
| Cc1cnc(Nc2ccc(C(=O)N3CCC(N4CCCC4)CC3)cc2)nc1-c1cc2ccccc2s1 | FLT3 autoinhibited | binding | competition with immobilised ligand | 1 µM | 9.5% |
| CN(C)c1nccc(-c2cnc3ncccn23)n1 | FLT3 D835V | binding | – | 1 µM | 68% |
| CN1CCN(c2ccc(Nc3nccc(-c4ccccc4)n3)cc2C(F)(F)F)CC1 | FLT3 N841I | binding | – | 10 µM | 3.5% |
| O=C1NC(c2ccccn2)Sc2ccccc21 (stereo not shown) | FLT3 K663Q | cell-free assay | competition with immobilised ligand | 1 µM | 82% |
| CN1CCN(c2ccc(Nc3nccc(-c4cccc([N+](=O)[O-])c4)n3)cc2C(F)(F)F)CC1 | FLT3 D835Y | binding | – | 10 µM | 0% |
| O=C(NCC1CCOCC1)c1n[nH]cc1NC(=O)c1c(F)cccc1F | FLT3 D835Y | binding | competition with immobilised ligand | 1 µM | 89% |
| c1cnn2ncc(-c3ccnc(N4CCC45COC5)n3)c2c1 | Receptor-type tyrosine-protein kinase FLT3 (FLT3, Homo sapiens, UniProt P36888, D835H) | binding | – | 1 µM | 64% |
| O=C(NC1CCC1)c1ccc2nc(-c3cccc(NS(=O)(=O)NCCN4CCCCC4)c3)cn2c1 | FLT3 D835V/ITD | cell-free assay | competition with immobilised ligand | 10 µM | 37% |

| Structure (SMILES) | target | effect on | method | concentration | remaining binding |
| --- | --- | --- | --- | --- | --- |
| O=C(Nc1c[nH]nc1C(=O)NC1CCNCC1)c1cc(F)cc(F)c1 | FLT3 | binding | competition with immobilised ligand | 1 µM | 100% |
| CC1=C(C#N)C(c2ccc3c(c2)c(NC(=O)c2ccccc2C)nn3C)C(C#N)=C(C)N1 | FLT3 N841I | cell-free assay | competition with immobilised ligand | 1 µM | 74% |
| C[C@@H](c1ccc(-n2cnc3c(N)ncnc32)cc1)N1CCc2nn(C)c(Cc3ccccc3)c2C1=O | FLT3 K663Q | binding | competition with immobilised ligand | 0.1 µM | 77% |
| CN(CCCC(F)(F)F)c1nccc(-c2cnn3ncccc23)n1 | FLT3 K663Q | binding | – | 1 µM | 88% |
| O=C(c1ccc(Nc2ncc(Cl)c(-c3ccc(Cl)s3)n2)cc1)N1CCC(N2CCCC2)CC1 | FLT3 D835V/ITD | binding | competition with immobilised ligand | 1 µM | 1.1% |
| CN(c1nccc(-c2cnn3ncccc23)n1)C1CC1 | FLT3 K663Q | binding | – | 1 µM | 83% |
| CNC(=O)[C@@H]1CC[C@@H](n2c(-c3ccc4cnccc4c3)nc3ccc(C(=O)NCc4cccc(C(N)=O)c4)cc32)C1 | FLT3 K663Q | binding | competition with immobilised ligand | 1 µM | 99% |
| N[C@@H]1CCN(c2nccc(-c3cnn4ncccc34)n2)C1 | FLT3 D835Y | binding | – | 1 µM | 97% |
| O=C(NCCCN1CCOCC1)c1ccc(Nc2nccc(-c3cc4ccccc4s3)n2)cc1 | FLT3 R834Q | binding | competition with immobilised ligand | 1 µM | 43% |
| CCN1CCN(Cc2ccc(C(=O)Nc3ccc(C)c(Oc4ccc5c(c4)CC(=O)N5)c3)cc2C(F)(F)F)CC1 | FLT3 K663Q | binding | competition with immobilised ligand | 1 µM | 45% |
| O=c1nc(-c2ccccn2)sc2ccccc12 | FLT3 | binding | competition with immobilised ligand | 1 µM | 93% |
| C[C@@H]1CN(c2ccc3ncc(-c4ccc5[nH]nc(C6CC6)c5c4)n3n2)C[C@H](C)O1 | FLT3 | binding | competition with immobilised ligand | 0.5 µM | 3% |
| COc1cnc(Nc2cccc(S(N)(=O)=O)c2)nc1N1CCN(c2ccccc2)C(=O)C1 | FLT3 N841I | binding | competition with immobilised ligand | 1 µM | 96% |
| NS(=O)(=O)c1cc(NC(=O)C2(c3ccccc3Cl)CC2)ccc1Oc1cccc(Cl)c1 | FLT3 D835Y | cell-free assay | competition with immobilised ligand | 1 µM | 100% |
| COc1ccnn2ncc(-c3ccnc(N(C)C)n3)c12 | FLT3 D835V | binding | – | 1 µM | 81% |
| O=C(c1ccc(Nc2nccc(-c3cc4ccccc4s3)n2)cc1)N1CCC(N2CCCC2)CC1 | FLT3 R834Q | binding | competition with immobilised ligand | 1 µM | 30% |
| C[C@H](c1cccc(C#N)c1)n1cc(Cl)cc(C(N)=O)c1=N | FLT3 R834Q | cell-free assay | competition with immobilised ligand | 1 µM | 100% |
| COc1ncc2cc3ccccc3nc2c1C#N | FLT3 D835Y | cell-free assay | competition with immobilised ligand | 5 µM | 92% |
